The text below walks through data of article PMC7736561 (Angewandte Chemie (International ed. in English), 2020).

The subject of one series is Asp-N. The experiment in a line: Proteolytic degradation by Asp-N endoproteinase, LCMS analysis. The class given is in vitro ADME. Conditions: SF8(DDDDG)2 vs linear azido-DDDDG, 2 hours. In a few lines:
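The test compound and the linear pentapeptide comparator were each incubated separately at 10 μM with Asp-N, an endoproteinase that cleaves peptide bonds on the N-terminal side of aspartic acid residues.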

A further series is described as follows: Water solubility. The format is physicochemical. Conditions: in water.
The nature of series [1]: Histology staining of bone sections. On the set-up: species or system mouse. Put shortly: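 Thin sections of mouse tibia were treated with a 5 μM probe solution for 30 minutes and then imaged by fluorescence microscopy. For the demineralized comparison, slices were pre-treated with EDTA before staining. A charge-balanced, net-neutral peptide probe served as the control stain.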

Series [2] in a line: Self-aggregation in water by absorption spectrum. The format is physicochemical. Conditions: absorption spectrum in water (Figures S7, S10).
Series [3] in a line: Chemical stability of squaraine fluorophore in PBS. The format is physicochemical. Conditions: pH 7.4, followed over 15 hours (Figure S11A).

Regarding “(DDDDG)2 (bicyclic or more) [SF8(DDDDG)2]”, the “factor by which proteolytic degradation of the peptide sequence was reduced” value in the series on Asp-N was determined as 3.8. For the same substance, the water solubility result in “Water solubility” is “high water-solubility”. The “staining of demineralized bone slices” value in series [1] (bone slices demineralized with pre-treatment of EDTA (Figure S26)) is recorded as “no staining”. The “staining of bone histology slices” value in series [1] (thin sections of mouse tibia bone, probe 5 μM, 30 minutes) was “strongly stained the mineral segments”. Besides, in series [2], the self-aggregation entry is “no molecular self-aggregation”.
In the case of (azido-DDDDG)2 [SR(azido-DDDDG)2], the water solubility entry in the series “Water solubility” is on record as “low solubility”. Further, the self-aggregation result in series [2] is listed as “formation of non-fluorescent H-aggregates”.
As to (azido-RRRG)2 [SR(azido-RRRG)2], in “Water solubility”, the water solubility entry is given as “soluble”. Moreover, in series [3], the “chemical stability, fluorescence profile of solution” value is recorded as “almost completely bleached after a few hours”. The self-aggregation entry in series [2] is listed as “unaggregated”.
